Source: ChEMBL document CHEMBL1138326, “Structure-based design, synthesis, and biological evaluation of indomethacin derivatives as cyclooxygenase-2 inhibiting nitric oxide donors” (J Med Chem, 2007)

Experiments:
[1] = molecular target: T1, Prostaglandin G/H synthase 1 (Homo sapiens, UniProt P23219); assay: Inhibition of COX1 in human whole blood assessed as effect on A23187-induced thromboxane B2 production; assay type: tissue-based
Rattus norvegicus [2] = assay: Antiinflammatory activity against intrapouch dosed Sprague-Dawley rat carrageenan air-pouch model assessed as reduction of prostaglandin E2 at 45 umol/kg; assay type: functional; parameters: scale not given: the % may be the effect or the level left
Procedure, shortened: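 Air pouch made with 20 mL sterile air sc on day -6 and 10 mL more on day -3; rats fasted 18 h. Compound in 0.5% methocel injected into the pouch 1 h before carrageenan (1 mL of 1.0% in saline). After 4 h, exudate recovered with PBS/heparin and assayed for PGE2 by enzyme immunoassay.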

Rattus norvegicus [3] = assay: Antiinflammatory activity against Sprague-Dawley rat carrageenan air-pouch model assessed as reduction of prostaglandin E2 at 45 umol/kg, po; assay type: functional; parameters: scale not given: the % may be the effect or the level left
Procedure, shortened: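 Air pouches raised by sc injection of 20 mL sterile air (day -6) plus 10 mL on day -3; rats fasted 18 h. Compound suspended in 0.5% methocel given orally 1 h before intrapouch carrageenan (1 mL of 1.0% in saline). Exudate collected 4 h later after PBS/heparin lavage; PGE2 by enzyme immunoassay. Means ± SEM, n = 6–22; ANOVA with Dunnett's test vs vehicle.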

[4] = molecular target: T2, Prostaglandin G/H synthase 2 (Homo sapiens) (UniProt P35354); assay: Inhibition of COX2 in human whole blood assessed as effect on LPS-induced thromboxane B2 production at 30 uM relative to control; values are per cent of control
T2 sequence (whole entry): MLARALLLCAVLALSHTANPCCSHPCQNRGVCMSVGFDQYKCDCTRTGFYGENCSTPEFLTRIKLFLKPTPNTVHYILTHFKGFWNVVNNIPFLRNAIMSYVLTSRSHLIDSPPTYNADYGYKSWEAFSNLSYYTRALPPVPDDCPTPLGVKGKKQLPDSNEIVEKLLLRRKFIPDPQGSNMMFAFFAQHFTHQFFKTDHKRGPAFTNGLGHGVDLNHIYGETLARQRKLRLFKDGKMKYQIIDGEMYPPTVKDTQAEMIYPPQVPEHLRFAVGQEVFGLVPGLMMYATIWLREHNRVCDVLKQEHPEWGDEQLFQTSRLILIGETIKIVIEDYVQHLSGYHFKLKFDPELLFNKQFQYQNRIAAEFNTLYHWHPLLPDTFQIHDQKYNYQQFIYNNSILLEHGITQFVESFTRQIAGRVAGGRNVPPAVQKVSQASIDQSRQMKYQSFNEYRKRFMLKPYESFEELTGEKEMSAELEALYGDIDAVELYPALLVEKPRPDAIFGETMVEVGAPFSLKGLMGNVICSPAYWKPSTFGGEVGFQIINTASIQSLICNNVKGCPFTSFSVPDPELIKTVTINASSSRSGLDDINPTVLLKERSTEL

[5] = molecular target: T1, Prostaglandin G/H synthase 1; assay: Inhibition of COX1 in human whole blood assessed as effect on A23187-induced thromboxane B2 production at 3 uM relative to control; values are per cent of control
[6] = molecular target: T1, Prostaglandin G/H synthase 1; assay: Inhibition of COX1 in human whole blood assessed as effect on A23187-induced thromboxane B2 production at 1 uM relative to control; values are per cent of control
[7] = molecular target: T1, Prostaglandin G/H synthase 1; assay: Inhibition of COX1 in human whole blood assessed as effect on A23187-induced thromboxane B2 production at 30 uM relative to control; values are per cent of control
[8] = molecular target: T1, Prostaglandin G/H synthase 1; assay: Inhibition of COX1 in human whole blood assessed as effect on A23187-induced thromboxane B2 production at 10 uM relative to control; values are per cent of control
[9] = molecular target: T1, Prostaglandin G/H synthase 1; assay: Inhibition of COX1 in human whole blood assessed as effect on A23187-induced thromboxane B2 production at 100 uM relative to control; values are per cent of control
Homo sapiens = organism: Homo sapiens; assay: Selectivity for human COX2 over human COX1
[10] = molecular target: T1, Prostaglandin G/H synthase 1; assay: Inhibition of COX1 in human whole blood assessed as effect on A23187-induced thromboxane B2 production at 0.3 uM relative to control; values are per cent of control

T1 sequence (P23219 whole entry): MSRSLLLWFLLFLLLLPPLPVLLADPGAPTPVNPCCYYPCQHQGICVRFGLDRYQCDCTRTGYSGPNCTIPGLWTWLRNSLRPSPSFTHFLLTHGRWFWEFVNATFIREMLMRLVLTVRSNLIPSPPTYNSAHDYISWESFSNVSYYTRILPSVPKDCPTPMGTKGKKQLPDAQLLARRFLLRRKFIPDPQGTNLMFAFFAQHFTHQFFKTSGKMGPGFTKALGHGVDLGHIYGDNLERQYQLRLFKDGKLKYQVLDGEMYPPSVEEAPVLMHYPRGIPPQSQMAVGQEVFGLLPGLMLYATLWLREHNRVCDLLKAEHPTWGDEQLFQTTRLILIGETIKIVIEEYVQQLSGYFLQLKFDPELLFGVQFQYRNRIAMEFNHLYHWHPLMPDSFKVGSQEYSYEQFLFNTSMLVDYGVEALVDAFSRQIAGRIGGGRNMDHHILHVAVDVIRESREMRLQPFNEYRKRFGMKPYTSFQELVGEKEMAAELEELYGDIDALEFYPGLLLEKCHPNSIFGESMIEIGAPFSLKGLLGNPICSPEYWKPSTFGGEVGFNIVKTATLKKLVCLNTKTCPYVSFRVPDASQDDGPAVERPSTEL

SMILES | IC50 [1] [nM] | residual activity [5] [%] | residual activity [6] [%] | residual activity [8] [%] | residual activity [9] [%] | also measured
COc1ccc2c(c1)c(CCNS(=O)(=O)CCCO[N+](=O)[O-])c(C)n2C(=O)c1ccc(Cl)cc1 | 11000 | 68 | 100 | 57 | 16 | Activity (Rattus norvegicus [2]): 59%; Activity (Rattus norvegicus [3]): 44%; residual activity [4]: 7%; residual activity [7]: 20%
COc1ccc2c(c1)c(CCNC(=O)NCCCO[N+](=O)[O-])c(C)n2C(=O)c1ccc(Cl)cc1 | 3000 |  | 93 | 29 | 2 | Ratio IC50 (Homo sapiens): 0.3
Cc1c(CC(=O)NCCCO[N+](=O)[O-])c2cc(O)ccc2n1C(=O)c1ccc(Cl)cc1 | 4700 | 74 |  | 27 | 1 | residual activity [4]: 2%; residual activity [7]: 1%
COc1ccc2c(c1)c(CC(=O)NC(CO[N+](=O)[O-])(CO[N+](=O)[O-])CO[N+](=O)[O-])c(C)n2C(=O)c1ccc(Cl)cc1 | 1200 | 16 | 50 | 11 | 1 | 
COc1ccc2c(c1)c(CCN)c(C)n2C(=O)c1ccc(Cl)cc1 | > 10000 |  | 100 | 100 | 1 | residual activity [4]: 78%
Cc1c(CC(=O)NCCCO[N+](=O)[O-])c2cc(OS(N)(=O)=O)ccc2n1C(=O)c1ccc(Cl)cc1 | > 100000 |  | 100 | 92 | 65 | Ratio IC50 (Homo sapiens): > 4; residual activity [4]: 46%
Cc1c(CC(=O)NCCCO)c2cc(O)ccc2n1C(=O)c1ccc(Cl)cc1 | 5400 | 58 | 83 | 40 | 8 | residual activity [4]: 4%; residual activity [7]: 7%
COc1ccc2c(c1)c(CCNS(=O)(=O)c1ccc(CO[N+](=O)[O-])cc1)c(C)n2C(=O)c1ccc(Cl)cc1 | 1900 |  | 68 | 23 | 12 | 
COc1cc2c(CC(=O)O)c(C)n(C(=O)c3ccc(Cl)cc3)c2cc1Cl | 1600 | 41 | 61 | 24 | 13 | Ratio IC50 (Homo sapiens): 0.4; residual activity [4]: 0%; residual activity [7]: 2%
Cc1c(CC(=O)O)c2cc(O)ccc2n1C(=O)c1ccc(Cl)cc1 |  | 80 | 100 | 55 | 18 | residual activity [4]: 0%
COc1ccc2c(c1)c(CCOC(=O)NS(=O)(=O)OCCCO[N+](=O)[O-])c(C)n2C(=O)c1ccc(Cl)cc1 |  |  |  |  | 44 | 
COc1ccc2c(c1)c(CCOC(=O)NS(=O)(=O)NCCCO[N+](=O)[O-])c(C)n2C(=O)c1ccc(Cl)cc1 |  |  | 100 | 100 | 61 | 
COc1ccc2c(c1Cl)c(CC(=O)OCc1ccccc1)c(C)n2C(=O)c1ccc(Cl)cc1 | > 100000 |  |  |  | 65 | 
COc1ccc2c(c1)c(CC(=O)O)c(C)n2C(=O)c1ccc(Cl)cc1 [INDOMETHACIN] |  |  |  |  |  | Activity (Rattus norvegicus [2]): 97%
COc1ccc2c(c1)c(CCNC(=O)c1ccc(CO[N+](=O)[O-])cc1)c(C)n2C(=O)c1ccc(Cl)cc1 | < 1000 |  |  |  |  | 

Further lines, with some results ahead:

IC50 [1] [nM] | residual activity [5] [%] | residual activity [6] [%] | residual activity [8] [%] | residual activity [9] [%] | SMILES | also measured
< 1000 | 20 |  | 3 | 1 | COc1ccc2c(c1)c(CC(=O)NOCCO)c(C)n2C(=O)c1ccc(Cl)cc1 | 
 |  |  |  | 95 | COc1ccc2c(c1)c(CCO)c(C)n2CC1CCCCC1 | 
 |  |  |  | 93 | COc1ccc2c(c1)c(CCO[N+](=O)[O-])c(C)n2CC1CCCCC1 | 
< 300 |  |  |  | 0 | COc1ccc2c(c1)c(CC(=O)NOCc1ccccc1)c(C)n2C(=O)c1ccc(Cl)cc1 | 
 |  |  |  | 100 | COc1ccc2c(c1)c(CC(=O)NCCCO[N+](=O)[O-])c(C)n2CC1CCCCC1 | 
 |  |  |  | 53 | COc1ccc2c(c1)c(CC(=O)NCCCO[N+](=O)[O-])c(C)n2Cc1ccc(S(C)(=O)=O)cc1 | 
2600 | 45 | 78 | 25 | 3 | COc1ccc2c(c1)c(CC(=O)NCC(C)(C)CO[N+](=O)[O-])c(C)n2C(=O)c1ccc(Cl)cc1 | residual activity [7]: 3%
 |  |  |  | 87 | COc1ccc2c(c1)c(CC(=O)O)c(C)n2Cc1ccc(S(C)(=O)=O)cc1 | 
2800 |  | 84 | 29 | 2 | COc1ccc2c(c1)c(CC(=O)NO)c(C)n2C(=O)c1ccc(Cl)cc1 [OXAMETACIN] | 
 |  | 83 | 74 | 62 | COc1ccc2c(c1)c(CCOC(=O)NCCCO[N+](=O)[O-])c(C)n2C(=O)c1ccc(Cl)cc1 | 
< 1000 |  | 39 | 14 | 6 | COc1ccc2c(c1)c(CC(=O)N(OC(C)=O)C(C)=O)c(C)n2C(=O)c1ccc(Cl)cc1 | 
2300 | 18 | 76 | 16 | 0 | COc1ccc2c(c1)c(CCO)c(C)n2C(=O)c1ccc(Cl)cc1 | 
 |  |  |  | 85 | CCOC(=O)Cc1c(C)n(CC2CCCCC2)c2ccc(OC)cc12 | 
< 300 |  |  |  | 1 | COc1ccc2c(c1)c(CC(=O)NOCCCO)c(C)n2C(=O)c1ccc(Cl)cc1 | Ratio IC50 (Homo sapiens): < 0.4; residual activity [10]: 28%
3700 | 51 | 73 | 33 | 6 | COc1ccc2c(c1)c(CCNS(=O)(=O)CCCO)c(C)n2C(=O)c1ccc(Cl)cc1 | Ratio IC50 (Homo sapiens): 3.5; Activity (Rattus norvegicus [2]): 98%; Activity (Rattus norvegicus [3]): 96%; residual activity [4]: 0%; residual activity [7]: 23%; residual activity [10]: 82%
 |  |  |  | 85 | COc1ccc2c(c1)c(CC(=O)O)c(C)n2CC1CCCCC1 | 
 |  | 69 | 73 | 15 | COc1ccc2c(c1)c(CCO[N+](=O)[O-])c(C)n2C(=O)c1ccc(Cl)cc1 | 
2400 | 46 | 64 | 23 | 1 | COc1ccc2c(c1)c(CC(=O)NCCCCO)c(C)n2C(=O)c1ccc(Cl)cc1 | Ratio IC50 (Homo sapiens): 2
3600 |  | 68 | 34 | 7 | COc1ccc2c(c1)c(CC(=O)NOC(C)=O)c(C)n2C(=O)c1ccc(Cl)cc1 | 
> 100000 |  |  |  | 58 | COc1cc2c(CC(=O)OCc3ccccc3)c(C)n(C(=O)c3ccc(Cl)cc3)c2cc1Cl | 
 |  |  |  | 76 | COc1ccc2c(c1)c(CCP(=O)(O)O)c(C)n2C(=O)c1ccc(Cl)cc1 | 
